Experimental data as given in ChEMBL document CHEMBL1154951, “Discovery of potent and bioavailable GSK-3beta inhibitors” (Bioorg Med Chem Lett, 2010).
pIC50, pKd: −log10 of the molar value. ≈ marks a conversion by molar mass, not a printed value. Values belong to the molecule of their own block, whether it stands above or below them. Calls of active or inactive are those of the source. No cut-off for these calls is given here.

What was measured:
[1] = target: Glycogen synthase kinase-3 beta (Homo sapiens, UniProt P49841); assay: Inhibition of human recombinant GSK3-beta assessed as [gamma33]ATP transfer to biotinylated CREB-peptide substrate after 1 hr by scintillation counting
Sequence of Glycogen synthase kinase-3 beta (P49841 whole entry): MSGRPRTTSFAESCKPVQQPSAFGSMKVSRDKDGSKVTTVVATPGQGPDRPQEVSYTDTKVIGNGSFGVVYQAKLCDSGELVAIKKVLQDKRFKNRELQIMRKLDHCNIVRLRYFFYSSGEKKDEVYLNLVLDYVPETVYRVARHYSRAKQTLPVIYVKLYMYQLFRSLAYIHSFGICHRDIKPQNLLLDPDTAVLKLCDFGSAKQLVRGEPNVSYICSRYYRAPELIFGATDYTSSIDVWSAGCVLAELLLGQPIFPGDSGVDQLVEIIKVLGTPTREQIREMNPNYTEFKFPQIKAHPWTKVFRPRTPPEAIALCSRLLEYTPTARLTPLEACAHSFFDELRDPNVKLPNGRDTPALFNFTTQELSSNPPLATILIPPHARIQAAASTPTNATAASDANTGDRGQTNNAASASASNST

[2] = target: Protein kinase C alpha type (Homo sapiens, UniProt P17252); assay: Inhibition of PKCalpha
[3] = system: Mus musculus; assay: AUC in mouse at 10 mg/kg, ip; format: ADME, organism-based, Plasma; design: dose 10 mg/kg, route intraperitoneal; details: in vivo, BLD = below limit of detection
[4] = Aqueous solubility at pH 6.6; format: physicochemical
[5] = system: Mus musculus; assay: Cmax in mouse at 10 mg/kg, ip; format: ADME, organism-based; design: dose 10 mg/kg, route intraperitoneal; details: in vivo, BLD = below limit of detection
[6] = target: Cyclin-dependent kinase 9 (Homo sapiens, UniProt P50750); assay: Inhibition of CDK9
Sequence of Cyclin-dependent kinase 9 (P50750 whole entry): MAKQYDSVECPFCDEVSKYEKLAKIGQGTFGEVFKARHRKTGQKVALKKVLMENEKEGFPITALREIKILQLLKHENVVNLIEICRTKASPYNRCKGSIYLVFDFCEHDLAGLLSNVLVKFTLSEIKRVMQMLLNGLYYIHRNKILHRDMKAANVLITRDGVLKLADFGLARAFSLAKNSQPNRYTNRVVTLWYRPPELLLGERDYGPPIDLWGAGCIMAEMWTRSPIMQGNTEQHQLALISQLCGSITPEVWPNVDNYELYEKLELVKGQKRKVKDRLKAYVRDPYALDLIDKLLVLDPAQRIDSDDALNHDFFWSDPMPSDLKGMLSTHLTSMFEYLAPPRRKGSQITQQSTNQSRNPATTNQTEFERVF
Procedure, shortened: (§1)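 Competition binding assay giving binding constant (Kd) from an 11-point quantitative affinity curve against each kinase in a selectivity panel; values reported in µM and as ratio over GSK3b.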

[7] = target: Mitogen-activated protein kinase 7 (Homo sapiens, UniProt Q13164); assay: Inhibition of ERK5
Procedure, shortened: (§2)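 Affinity measured as a binding constant (Kd) in a quantitative competition binding assay, not as a catalytic activity read-out. An 11-point concentration curve was run for each kinase. Kd values are given in µM. Each value is also expressed as a ratio over the Kd for GSK3b.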

[8] = target: Aurora kinase A (Homo sapiens, UniProt O14965); assay: Inhibition of AURKA; procedure, shortened: as §1
Sequence of Aurora kinase A (O14965 whole entry): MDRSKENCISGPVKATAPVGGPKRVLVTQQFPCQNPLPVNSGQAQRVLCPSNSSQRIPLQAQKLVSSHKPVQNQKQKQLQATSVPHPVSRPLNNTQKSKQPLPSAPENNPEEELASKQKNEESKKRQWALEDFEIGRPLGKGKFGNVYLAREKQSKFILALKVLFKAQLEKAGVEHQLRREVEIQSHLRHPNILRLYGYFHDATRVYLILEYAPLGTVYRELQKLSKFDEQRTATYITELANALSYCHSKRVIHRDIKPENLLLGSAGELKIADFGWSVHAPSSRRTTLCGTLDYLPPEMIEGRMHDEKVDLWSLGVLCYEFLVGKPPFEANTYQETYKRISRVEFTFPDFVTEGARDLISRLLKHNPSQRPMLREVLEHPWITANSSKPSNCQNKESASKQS

[9] = target: Cyclin-dependent kinase 5 (Homo sapiens, UniProt Q00535); assay: Inhibition of CDK5; procedure, shortened: as §2
[10] = target: Serine/threonine-protein kinase PLK1 (Homo sapiens, UniProt P53350); assay: Inhibition of PLK1; procedure, shortened: as §2
Sequence of Serine/threonine-protein kinase PLK1 (P53350 whole entry): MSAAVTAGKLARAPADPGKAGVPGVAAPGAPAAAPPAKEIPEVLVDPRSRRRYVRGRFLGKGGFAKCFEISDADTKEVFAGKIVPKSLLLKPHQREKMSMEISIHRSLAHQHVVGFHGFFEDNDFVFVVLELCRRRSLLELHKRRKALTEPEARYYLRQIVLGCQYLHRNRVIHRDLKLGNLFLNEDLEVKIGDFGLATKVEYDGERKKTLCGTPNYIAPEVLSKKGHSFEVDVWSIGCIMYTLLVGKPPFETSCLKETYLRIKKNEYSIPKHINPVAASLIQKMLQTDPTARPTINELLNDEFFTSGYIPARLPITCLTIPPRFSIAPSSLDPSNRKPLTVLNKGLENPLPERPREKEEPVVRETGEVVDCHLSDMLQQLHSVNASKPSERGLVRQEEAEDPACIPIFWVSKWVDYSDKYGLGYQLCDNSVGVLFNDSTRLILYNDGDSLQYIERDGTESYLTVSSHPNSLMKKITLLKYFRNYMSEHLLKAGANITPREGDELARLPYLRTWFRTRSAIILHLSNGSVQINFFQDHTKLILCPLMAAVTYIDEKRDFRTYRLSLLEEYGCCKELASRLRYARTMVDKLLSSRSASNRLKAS

[11] = target: Cyclin-dependent kinase 2 (Homo sapiens, UniProt P24941); assay: Inhibition of CDK2; procedure, shortened: as §2
[12] = target: Dual specificity tyrosine-phosphorylation-regulated kinase 1B (Homo sapiens, UniProt Q9Y463); assay: Inhibition of DYRK1B; procedure, shortened: as §1
Sequence of Dual specificity tyrosine-phosphorylation-regulated kinase 1B (Q9Y463 whole entry): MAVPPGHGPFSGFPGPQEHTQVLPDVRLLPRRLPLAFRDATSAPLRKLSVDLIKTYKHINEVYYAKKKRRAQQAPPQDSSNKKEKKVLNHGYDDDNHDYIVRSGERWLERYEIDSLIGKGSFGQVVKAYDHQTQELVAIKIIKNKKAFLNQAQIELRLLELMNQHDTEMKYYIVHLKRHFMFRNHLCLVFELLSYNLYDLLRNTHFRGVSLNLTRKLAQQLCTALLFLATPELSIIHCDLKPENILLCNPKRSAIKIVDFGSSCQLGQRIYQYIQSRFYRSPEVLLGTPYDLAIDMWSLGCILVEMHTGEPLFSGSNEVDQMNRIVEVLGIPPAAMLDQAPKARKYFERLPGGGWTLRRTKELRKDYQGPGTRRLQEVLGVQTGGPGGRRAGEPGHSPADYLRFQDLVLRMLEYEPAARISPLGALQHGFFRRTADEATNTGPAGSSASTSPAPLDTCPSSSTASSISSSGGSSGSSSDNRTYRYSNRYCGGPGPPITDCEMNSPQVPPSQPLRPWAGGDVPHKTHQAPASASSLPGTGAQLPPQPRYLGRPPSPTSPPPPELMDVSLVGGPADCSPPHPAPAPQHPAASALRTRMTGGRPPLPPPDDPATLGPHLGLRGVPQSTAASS

[13] = target: Serine/threonine-protein kinase 16 (Homo sapiens, UniProt O75716); assay: Inhibition of STK16; procedure, shortened: as §2
Sequence of Serine/threonine-protein kinase 16 (O75716 whole entry): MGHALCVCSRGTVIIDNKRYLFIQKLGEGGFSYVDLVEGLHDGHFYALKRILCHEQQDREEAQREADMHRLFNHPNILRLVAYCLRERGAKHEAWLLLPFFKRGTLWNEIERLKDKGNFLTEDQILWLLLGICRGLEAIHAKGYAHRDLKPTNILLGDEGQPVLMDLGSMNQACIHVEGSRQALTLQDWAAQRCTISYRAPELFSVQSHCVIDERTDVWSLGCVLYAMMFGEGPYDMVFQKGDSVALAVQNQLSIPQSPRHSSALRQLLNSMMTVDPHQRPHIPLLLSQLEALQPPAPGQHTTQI

[14] = target: Glycogen synthase kinase-3 alpha (Homo sapiens, UniProt P49840); assay: Inhibition of GSK3alpha; procedure, shortened: as §2
[15] = target: Aurora kinase C (Homo sapiens, UniProt Q9UQB9); assay: Inhibition of AURKC; procedure, shortened: as §2
[16] = target: Cyclin-dependent kinase 19 (Homo sapiens, UniProt Q9BWU1); assay: Inhibition of CDK11; procedure, shortened: as §2
[17] = system: Rattus norvegicus; assay: Antiosteoporosis activity in ovariectomized rat assessed as increase in bone mineral density in proximal tibia at 30 mg/kg, po QD for 3 weeks by bone densitometer relative to control; format: functional, organism-based; design: dose 30 mg/kg
[18] = system: Rattus norvegicus; assay: Antiosteoporosis activity in ovariectomized rat assessed as increase in bone mineral density in whole femur at 30 mg/kg, po QD for 3 weeks by bone densitometer relative to control; format: functional, organism-based; design: dose 30 mg/kg
[19] = target: Interferon-induced, double-stranded RNA-activated protein kinase (Homo sapiens, UniProt P19525); assay: Inhibition of PRKR; procedure, shortened: as §1
[20] = target: Dual specificity protein kinase CLK1 (Homo sapiens, UniProt P49759); assay: Inhibition of CLK1; procedure, shortened: as §2
[21] = target: Dual specificity protein kinase CLK2 (Homo sapiens, UniProt P49760); assay: Inhibition of CLK2; procedure, shortened: as §2
[22] = target: Serine/threonine-protein kinase PLK4 (Homo sapiens, UniProt O00444); assay: Inhibition of PLK4; procedure, shortened: as §2
[23] = target: Dual specificity protein kinase TTK (Homo sapiens, UniProt P33981); assay: Inhibition of TTK; procedure, shortened: as §2
[24] = target: Mitogen-activated protein kinase 4 (Homo sapiens, UniProt P31152); assay: Inhibition of ERK4; procedure, shortened: as §2
Sequence of Mitogen-activated protein kinase 4 (P31152 whole entry): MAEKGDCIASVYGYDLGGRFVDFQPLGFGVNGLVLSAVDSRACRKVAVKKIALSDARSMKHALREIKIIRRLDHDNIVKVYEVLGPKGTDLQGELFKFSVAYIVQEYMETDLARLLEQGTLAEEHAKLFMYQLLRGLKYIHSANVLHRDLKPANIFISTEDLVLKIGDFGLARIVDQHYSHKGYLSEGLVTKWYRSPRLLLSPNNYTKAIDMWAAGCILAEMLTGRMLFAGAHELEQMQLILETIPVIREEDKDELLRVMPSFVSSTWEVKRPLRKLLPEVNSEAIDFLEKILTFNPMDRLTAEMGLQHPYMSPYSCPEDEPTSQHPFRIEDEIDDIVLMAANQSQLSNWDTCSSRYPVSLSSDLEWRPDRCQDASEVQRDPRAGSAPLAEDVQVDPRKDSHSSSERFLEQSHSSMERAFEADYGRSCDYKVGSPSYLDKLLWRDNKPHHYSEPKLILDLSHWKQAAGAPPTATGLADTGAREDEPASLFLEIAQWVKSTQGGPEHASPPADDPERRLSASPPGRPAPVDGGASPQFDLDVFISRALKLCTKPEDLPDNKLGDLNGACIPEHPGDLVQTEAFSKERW

[25] = target: Mitogen-activated protein kinase 1 (Homo sapiens, UniProt P28482); assay: Inhibition of ERK2; procedure, shortened: as §2
[26] = target: Mitogen-activated protein kinase 6 (Homo sapiens, UniProt Q16659); assay: Inhibition of ERK3; procedure, shortened: as §2
[27] = target: Mitogen-activated protein kinase 15 (Homo sapiens, UniProt Q8TD08); assay: Inhibition of ERK8; procedure, shortened: as §2
[28] = target: Aurora kinase B (Homo sapiens, UniProt Q96GD4); assay: Inhibition of AURKB; procedure, shortened: as §2
[29] = target: Cyclin-dependent kinase 7 (Homo sapiens, UniProt P50613); assay: Inhibition of CDK7; procedure, shortened: as §2
[30] = target: Cyclin-dependent kinase 3 (Homo sapiens, UniProt Q00526); assay: Inhibition of CDK3; procedure, shortened: as §1
[31] = system: Rattus norvegicus; assay: Antiosteoporosis activity in ovariectomized rat assessed as increase in bone mineral density in distal femur at 30 mg/kg, po QD for 3 weeks by bone densitometer relative to control; format: functional, organism-based; design: dose 30 mg/kg
[32] = target: Cyclin-dependent kinase 18 (Homo sapiens, UniProt Q07002); assay: Inhibition of PCTK3; procedure, shortened: as §2
Sequence of Cyclin-dependent kinase 18 (Q07002 whole entry): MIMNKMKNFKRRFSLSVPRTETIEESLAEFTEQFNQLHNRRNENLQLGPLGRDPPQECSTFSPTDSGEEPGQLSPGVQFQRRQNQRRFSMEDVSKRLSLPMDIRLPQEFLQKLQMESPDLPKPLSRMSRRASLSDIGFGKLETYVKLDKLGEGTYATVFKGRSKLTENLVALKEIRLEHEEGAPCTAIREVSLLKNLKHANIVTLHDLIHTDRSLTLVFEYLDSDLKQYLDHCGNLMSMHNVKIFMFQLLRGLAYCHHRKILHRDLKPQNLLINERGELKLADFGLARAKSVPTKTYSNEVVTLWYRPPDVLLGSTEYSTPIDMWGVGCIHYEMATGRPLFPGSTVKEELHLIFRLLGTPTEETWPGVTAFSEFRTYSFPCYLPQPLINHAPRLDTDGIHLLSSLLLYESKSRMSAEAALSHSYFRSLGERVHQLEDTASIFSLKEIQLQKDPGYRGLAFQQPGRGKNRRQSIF

[33] = target: Mitogen-activated protein kinase 3 (Homo sapiens, UniProt P27361); assay: Inhibition of ERK1; procedure, shortened: as §2
Sequence of Mitogen-activated protein kinase 3 (P27361 whole entry): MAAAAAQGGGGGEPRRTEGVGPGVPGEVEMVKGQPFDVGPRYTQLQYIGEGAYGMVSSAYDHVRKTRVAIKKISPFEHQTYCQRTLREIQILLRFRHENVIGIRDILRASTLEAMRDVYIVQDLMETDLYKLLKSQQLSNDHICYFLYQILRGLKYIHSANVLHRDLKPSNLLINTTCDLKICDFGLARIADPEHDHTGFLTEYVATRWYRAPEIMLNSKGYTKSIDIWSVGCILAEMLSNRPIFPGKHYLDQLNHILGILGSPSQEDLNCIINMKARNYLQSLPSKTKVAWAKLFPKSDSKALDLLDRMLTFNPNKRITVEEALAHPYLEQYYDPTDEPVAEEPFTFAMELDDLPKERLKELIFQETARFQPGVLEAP

[34] = target: Dual specificity protein kinase CLK4 (Homo sapiens, UniProt Q9HAZ1); assay: Inhibition of CLK4; procedure, shortened: as §2
[35] = system: Rattus norvegicus; assay: Antiosteoporosis activity in ovariectomized rat assessed as increase in bone mineral density in L5 vertebra at 30 mg/kg, po QD for 3 weeks by bone densitometer relative to control; format: functional, organism-based; design: dose 30 mg/kg
[36] = target: Cyclin-dependent kinase 8 (Homo sapiens, UniProt P49336); assay: Inhibition of CDK8; procedure, shortened: as §2
[37] = target: Dual specificity protein kinase CLK3 (Homo sapiens, UniProt P49761); assay: Inhibition of CLK3; procedure, shortened: as §2
[38] = target: Serine/threonine-protein kinase PLK3 (Homo sapiens, UniProt Q9H4B4); assay: Inhibition of PLK3; procedure, shortened: as §2
[39] = target: Cyclin-dependent kinase 17 (Homo sapiens, UniProt Q00537); assay: Inhibition of PCTK2; procedure, shortened: as §2
[40] = system: Rattus norvegicus; assay: Cmax in rat at 25 mg/kg, po; details: in vivo
[41] = system: Rattus norvegicus; assay: AUC in rat at 25 mg/kg, po; details: plasma

Compound: Nc1nc(NCCNc2ncc(-c3ncc[nH]3)c(-c3ccc(Cl)cc3Cl)n2)ccc1[N+](=O)[O-]
pIC50 [1]: 9.25

Compound: Cn1cc(C2=C(N3CCOCC3)C(=O)NC2=O)c2ccccc21
pIC50 [1]: 5.09

Compound: Cn1cc(C2=C(Oc3ccccc3)C(=O)NC2=O)c2ccccc21
pIC50 [1]: 5.55

Compound: Cn1cc(C2=C(N(C(=O)OC(C)(C)C)c3ccccc3)C(=O)NC2=O)c2ccccc21
pIC50 [1]: 5.51

Compound: Cn1cc(C2=C(c3cccc(NCCCO)c3)C(=O)NC2=O)c2ccccc21
pIC50 [1]: 9.00
pIC50 [2]: 6.13

Compound: Cn1cc(C2=C(c3ccc(-c4ccccc4)cc3)C(=O)NC2=O)c2ccccc21
pIC50 [1]: 6.14

Compound: Cn1cc(C2=C(Sc3ccccc3)C(=O)NC2=O)c2ccccc21
pIC50 [1]: 5.70

Compound: Cn1cc(C2=C(Nc3ccccc3)C(=O)NC2=O)c2ccccc21
pIC50 [1]: 6.46

Compound: CN(C)c1nc2ccc1CCCN1C=C(C3=C(C(=O)NC3=O)c3cn(c4ccccc34)CCC2)N2C=CC=CC12 (stereo not drawn)
pIC50 [1]: 8.15

Compound: Cn1cc(C2=C(c3c4n(c5ccccc35)CCN(C(N)=S)C4)C(=O)NC2=O)c2ccccc21
pIC50 [1]: 8.00
pIC50 [2]: 5.98

Compound: Cn1cc(C2=C(c3cccc(OCC(O)CO)c3)C(=O)NC2=O)c2cc(F)ccc21 (racemic)
solubility [4]: 2.8 µg/mL (≈ 6.82 µM)
pIC50 [1]: 8.74
pIC50 [2]: 5.66

Compound: Cn1cc(C2=C(c3cccc(NCC(O)CO)c3)C(=O)NC2=O)c2cc(F)ccc21 (racemic)
pKd [6]: 6.39
pKd [7]: 5.25
pKd [8]: 4.40
pKd [9]: 5.17
pKd [10]: 4.64
pKd [11]: 6.82
pKd [12]: 7.06
pKd [13]: 6.64
pKd [14]: 8.82
pKd [15]: 4.64
pKd [16]: 4.40
Activity [17]: Active
Activity [18]: Active
solubility [4]: 104 µg/mL (≈ 254 µM)
pKd [19]: 4.85
pKd [20]: 7.80
pKd [21]: 8.00
pKd [22]: 6.49
pKd [23]: 5.17
pKd [24]: 4.40
pKd [25]: 4.40
pKd [26]: 4.40
pKd [27]: 7.49
pKd [28]: 4.40
pKd [29]: 7.39
pKd [30]: 7.10
Activity [31]: Active
pKd [32]: 6.96
pKd [33]: 4.40
pKd [34]: 6.96
Activity [35]: Active
pIC50 [2]: 6.40
pKd [36]: 4.40
pKd [37]: 6.51
pKd [38]: 4.40
pKd [39]: 7.16

Compound: Cn1cc(C2=C(c3cccc(NCC(O)CO)c3)C(=O)NC2=O)c2cc(Cl)ccc21 (racemic)
solubility [4]: 42 µg/mL (≈ 98.6 µM)
pIC50 [1]: 9.40
Cmax [40]: 110 ng/mL
AUC [41]: 100 ng·h/mL
pIC50 [2]: 6.59

Second part, the molecule after the results:

pIC50 [1]: 6.66
Compound: COc1cccc(C2=C(c3c(C)n(C)c4ccccc34)C(=O)NC2=O)c1

pIC50 [1]: 7.46
pIC50 [2]: 5.54
Compound: COc1cccc(C2=C(c3cn(C)c4cc(C)ccc34)C(=O)NC2=O)c1

pIC50 [1]: 5.89
Compound: COc1cccc(C2=C(c3cn(C)c4cccc(OC)c34)C(=O)NC2=O)c1

pIC50 [1]: 7.51
pIC50 [2]: 5.38
Compound: COc1cccc(C2=C(c3cn(C)c4cc(F)ccc34)C(=O)NC2=O)c1

pIC50 [1]: 8.19
pIC50 [2]: 5.85
Compound: COc1cccc(C2=C(c3cn(C)c4ccc(Cl)cc34)C(=O)NC2=O)c1

pIC50 [1]: 8.18
pIC50 [2]: 5.18
Compound: COc1ccc(C2=C(c3cn(C)c4ccccc34)C(=O)NC2=O)cc1OC

pIC50 [1]: 7.66
pIC50 [2]: 6.42
Compound: COc1ccc(OC)c(C2=C(c3cn(C)c4ccccc34)C(=O)NC2=O)c1

pIC50 [1]: 7.38
pIC50 [2]: < 4.52
Compound: Cn1cc(C2=C(c3cccnc3)C(=O)NC2=O)c2ccccc21

pIC50 [1]: 8.62
pIC50 [2]: 5.26
Compound: COc1ccc(C2=C(c3cn(C)c4ccccc34)C(=O)NC2=O)c(OC)c1

AUC [3]: BLD
solubility [4]: < 0.5 µg/mL
pIC50 [1]: 7.05
Cmax [5]: BLD
pIC50 [2]: 5.22
Compound: COc1cccc(C2=C(c3cn(C)c4ccccc34)C(=O)NC2=O)c1

pIC50 [1]: 8.44
pIC50 [2]: 6.12
Compound: Cn1cc(C2=C(c3ccccc3Cl)C(=O)NC2=O)c2ccccc21

pIC50 [1]: 7.66
pIC50 [2]: 5.05
Compound: Cn1cc(C2=C(c3cccs3)C(=O)NC2=O)c2ccccc21

pIC50 [1]: 8.74
pIC50 [2]: 5.72
Compound: Cn1cc(C2=C(c3cccc(N)c3)C(=O)NC2=O)c2ccccc21
